Measurements published in ChEMBL document CHEMBL4732199, “Potent and orally bioavailable CDK8 inhibitors: Design, synthesis, structure-activity relationship analysis and biological evaluation” (Eur J Med Chem, 2021).

How the values were obtained:
CDK8/Cyclin C = CDK8/Cyclin C (Homo sapiens, UniProt P49336); test: Inhibition of CDK8/cyclin C (unknown origin) using RBER-IRStide as substrate incubated for 60 mins in presence of [gamma33P]ATP by scintillation counting method; format: protein-complex assay
CDK8/Cyclin C, sequence (P49336 whole entry): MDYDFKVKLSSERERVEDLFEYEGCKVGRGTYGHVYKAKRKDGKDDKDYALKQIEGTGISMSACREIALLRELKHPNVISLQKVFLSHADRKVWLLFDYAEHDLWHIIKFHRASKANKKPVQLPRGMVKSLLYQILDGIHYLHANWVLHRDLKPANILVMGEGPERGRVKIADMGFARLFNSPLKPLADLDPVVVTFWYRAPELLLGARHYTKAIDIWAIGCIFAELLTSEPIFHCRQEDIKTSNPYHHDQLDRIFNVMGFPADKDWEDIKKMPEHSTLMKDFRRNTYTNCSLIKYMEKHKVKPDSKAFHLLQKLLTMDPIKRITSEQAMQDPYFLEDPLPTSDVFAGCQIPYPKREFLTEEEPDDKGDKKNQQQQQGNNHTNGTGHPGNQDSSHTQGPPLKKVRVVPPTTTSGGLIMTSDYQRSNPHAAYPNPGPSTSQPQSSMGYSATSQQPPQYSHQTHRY
CDK8/Cyclin C, sequence (P24863 whole entry, further chain): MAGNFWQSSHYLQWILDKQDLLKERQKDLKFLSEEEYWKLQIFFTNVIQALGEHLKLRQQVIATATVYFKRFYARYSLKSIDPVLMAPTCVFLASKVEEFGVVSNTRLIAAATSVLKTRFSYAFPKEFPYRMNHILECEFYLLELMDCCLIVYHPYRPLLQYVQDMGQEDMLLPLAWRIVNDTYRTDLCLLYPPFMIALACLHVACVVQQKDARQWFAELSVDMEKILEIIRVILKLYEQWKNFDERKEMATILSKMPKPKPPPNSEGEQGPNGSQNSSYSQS

MV4-11 = test: Growth inhibition of human MV4-11 cells after 72 hrs by resazurin staining based assay; format: functional
Summary of the method: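 MV4-11 leukaemia cells grown in medium with 10% FBS at 37 °C, 5% CO2. Growth was read by a 72-h resazurin viability assay. GI50 was obtained by nonlinear regression and reported as mean ± standard deviation of at least two replicates.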

Row | Ki (CDK8/Cyclin C) [µM] | GI50 (MV4-11) [µM] | Structure (SMILES)
1 | 0.138 | 53.5 | O=C1NCCC12CCN(c1c(Cl)cncc1-c1ccnc3ccccc13)CC2
2 | 0.056 | 8.77 | O=C1NCCC12CCN(c1c(Cl)cncc1-c1c[nH]c3ccccc13)CC2
3 | 3.14 | 64.2 | O=C1NCCC12CCN(c1c(Cl)cncc1-c1cccc3ccncc13)CC2
4 | 0.114 | 9.15 | O=C1NCCC12CCN(c1c(Cl)cncc1-c1cccc3cccnc13)CC2
5 | 0.058 | 30.6 | O=C1NCCC12CCN(c1c(Cl)cncc1-c1cn(Cc3ccccc3)c3ncccc13)CC2
6 | 0.022 | 3.65 | O=C1NCCC12CCN(c1c(Cl)cncc1-c1cccc3ncccc13)CC2
7 | 1.3 | 40.2 | O=C1NCCC12CCN(c1c(Cl)cncc1-c1cn(S(=O)(=O)c3ccccc3)c3ncccc13)CC2
8 | 0.052 | 62.3 | O=C1NCCC12CCN(c1c(Cl)cncc1-c1cccc3cnccc13)CC2
9 | 0.019 | 1.91 | O=C1NCCC12CCN(c1c(Cl)cncc1-c1cccc3[nH]ccc13)CC2
10 | 2.03 | 35 | CNC(=O)c1ccn(-c2c(Cl)cncc2-c2ccc(-c3cnn(C)c3)cc2)c1
11 | 0.016 | 0.82 | O=C1NCCC12CCN(c1c(Cl)cncc1-c1cccc3ccccc13)CC2
12 | 4.19 | 87.1 | Cn1cc(-c2ccc(-c3cncc(Cl)c3-n3ccc(C(=O)O)c3)cc2)cn1
13 | 0.048 | 29.2 | O=C1NCCC12CCN(c1c(Cl)cncc1-c1coc3ccccc13)CC2
14 | 0.67 | 1.71 | Cn1ncc2cc(Nc3cncc(Cl)c3N3CCC4(CCNC4=O)CC3)ccc21
15 | 0.079 | 10.1 | Cn1c(-c2cncc(Cl)c2N2CCC3(CCNC3=O)CC2)cc2ccccc21
16 | 0.066 | 7.55 | O=C1NCCC12CCN(c1c(Cl)cncc1-c1cncc3ccccc13)CC2
